From PubChem
KCNQ1 inh = human KCNQ1 channel inhibition. P51787. hit rate 1.3% among 310,000. CHO-K1 KCNQ1, FluxOR thallium flux fluorescence; stronger effect = higher value. B-score at 10 µM;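 active = compounds whose thallium flux B-score, printed positive for inhibition, exceeds three library SD while starting fluorescence stays within three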;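 also: channel opened by potassium depolarization with thallium stimulus after 20 min compound exposure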
KCNK3 inh = human KCNK3 channel inhibition, primary screen | O14649 | CHO-KCNK3 thallium flux, FluxOR fluorescence; stronger effect = lower value | B-score at 10 µM | hit rate 0.84% among 340,000;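 active = B-score under library mean minus 4 SD, starting fluorescence ratio at most library mean plus 5 SD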;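 also: more negative B-score means stronger inhibition of thallium flux through KCNK3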
KCNQ1 act = potentiates or activates the human KCNQ1 potassium channel; B-score at 10 µM; hit rate 0.35% among 310,000; AID 2648; CHO-K1 KCNQ1, thallium flux FluxOR fluorescence; stronger effect = higher value;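 active = fluorescence ratio B-score, a plate-corrected score, at least three library SD, with initial intensity B-score within 5 SD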
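Material: CHO-K1 cells stably expressing KCNQ1. Medium: assay buffer for compound exposure, DMSO matched across wells. Reagent: K+/Tl+ depolarizing stimulus. Compound dosing: single-concentration screen. Times: 37 °C overnight plating, 90-min dark dye load, 20-min compound pretreatment. Technique: FluxOR Tl+ flux fluorescence.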
KCNK9 inh = human KCNK9 channel inhibition. B-score at 10 µM. AID 488922. HEK293 KCNK9, FluxOR thallium flux fluorescence; stronger effect = lower value. hit rate 1.2% among 310,000;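 active = ratio B-score over 3 SD below the library mean, with starting fluorescence within 5 SD of its mean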;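 also: negative B-score means less thallium flux so channel inhibition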
hERG protect = compounds protecting human hERG from proarrhythmic drug block; Q12809; CHO-hERG, FluxOR thallium flux, dofetilide IC70 present; activation (rescue from dofetilide block), less the hit threshold, % at 10 µM; hit rate 0.51% among 310,000;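 active = activation above the mean of controls blocked by dofetilide plus 5 SD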;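 also: thallium influx through hERG after potassium depolarization seen as dye fluorescence rise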
Each line names hits and unclear results; the compound was inactive in the other large screens. An excerpt weighted towards active compounds, which were near 3.1% of everything screened.

NC(=O)CCS(=O)(=O)c1ccccc1	none
COc1ccccc1/C=C/C=C1\Oc2c(ccc(O)c2CN2CCN(CCO)CC2)C1=O	KCNQ1 inh 6, KCNK9 inh -6.8
Cc1ccc(Nc2nc(Cl)nc(NC(C)(C)C)n2)cc1	none
COC(=O)C1=CN(Cc2cccs2)C=C(C(=O)OC)C1c1cccc(Cl)c1	KCNK9 inh -7.9
Nc1nc2n(n1)C(=O)CC(c1ccccc1)N2 (stereo not drawn)	none
CC(C)(C)c1ccccc1OCCOCCN1CCCCCC1	none
Cc1cc(N/N=C/c2ccccc2)nc(NCc2ccccc2)n1	none
Cc1cccc(C(=O)NC(=S)NNC(=O)Cc2ccccc2)c1	none
Cc1ccc(N2CC(NC(=O)C3CC3)CC2=O)cc1 (stereo not drawn)	none
Nc1c(-c2cccc(Cl)c2)cnn1-c1ccccc1	KCNK9 inh -7.6
CCN(CC(=O)Nc1c(F)cccc1F)C(=O)c1ccc(N2CCCC2=O)cc1	none
CC(=O)Nc1cccc(/C(C)=N/NC(=O)c2ccc(O)cc2)c1	none
CCN(CC)S(=O)(=O)c1ccc(F)cc1	none
O=c1c2ccccc2n(CC(O)CN2CCCCC2)c2ccccc12 (stereo not drawn)	KCNK9 inh -8.07
CCOC(=O)N1CCN(C(=O)CCN2C(=O)/C(=C\c3cccc(OC)c3)SC2=S)CC1	none
COc1cc(-c2cc(C(=O)Nc3c(Cl)cc(Cl)cc3Cl)c3ccccc3n2)cc(OC)c1OC	KCNQ1 inh 7
O=C(Nc1ccc(F)cc1)Nc1cccnc1	none
CSCCC(NC(=O)c1ccc([N+](=O)[O-])cc1Cl)C(=O)OCC(=O)N1CCN(C(C)=O)CC1 (stereo not drawn)	none
O=C(NC(=S)Nc1ccc(Cl)cc1)c1cncc(Br)c1	none
O=C(c1cccc(C(F)(F)F)c1)C1CCCN(C(=O)CCn2cnnn2)C1 (stereo not drawn)	none
O=c1cnnc(SCc2ccc([N+](=O)[O-])cc2)[nH]1	none
O=C1S/C(=C\c2ccc(O)c([N+](=O)[O-])c2)C(=O)N1Cc1cccc([N+](=O)[O-])c1	KCNQ1 inh 11
O=C1S/C(=C\c2ccc(O)c([N+](=O)[O-])c2)C(=O)N1c1ccccc1Cl	KCNQ1 inh 10
CCN(C(=S)NC(=O)c1ccccc1Br)C1CCCCC1	KCNQ1 act 36, hERG protect 57.0
CCOC(=O)/C(C#N)=C/c1ccc(OC)c(OC)c1	none
CN(C(=O)COc1cc(=O)n(C)c2ccccc12)c1cccc(Cl)c1	none
Cn1nc(C(F)(F)F)c2cc(C(=O)Nc3ccc(F)cc3F)sc21	KCNK9 inh -7.2
CC(/C=N/n1c(-c2ccc(C)cc2)n[nH]c1=S)=C\c1ccco1	KCNQ1 act 10
CC1=CC(c2ccc(Cl)cc2)n2nc(NC(=O)c3ccccc3)nc2N1 (stereo not drawn)	none
CCOC(=O)CSc1nc2c(sc(=S)n2-c2ccc(CC)cc2)c(=O)[nH]1	KCNQ1 inh 6
Clc1ccc(CSc2nnnn2-c2ccc3c(c2)OCO3)c(Cl)c1	KCNK9 inh -7.01
Cc1cccc(-c2n[nH]c(=S)n2/N=C/c2cccs2)c1	KCNQ1 act 9
COC(=O)c1ccc(COc2cc(O)c3c(c2)OC(C)(C)CC3=O)cc1	none
CCOC(=O)c1cc2c(ccc3ccccc32)oc1=O	none
CCOC(=O)Nc1ccc(C(=O)Oc2ccccc2)c(O)c1	none
CCOc1ccc(CCNC(=O)COC(=O)c2cccc(S(=O)(=O)N3CCCCC3)c2)cc1OCC	KCNK9 inh -7.9
Cc1ccc(C)c(NC(=O)c2ccccc2C(=O)c2ccccc2)c1	KCNK9 inh -10.2 (no result: KCNK3 inh)
